From ChEMBL document CHEMBL1141169, “Discovery of 5-arylsulfonamido-3-(pyrrolidin-2-ylmethyl)-1H-indole derivatives as potent, selective 5-HT6 receptor agonists and antagonists” (J Med Chem, 2005)

How the values were obtained:
[1] = target: T1, D(4) dopamine receptor (Homo sapiens, UniProt P21917); experiment: Inhibition of [3H]spiperone binding to human dopamine receptor D4 expressed in CHO-K1 cells; format: cell-based
T1 sequence (P21917 whole entry): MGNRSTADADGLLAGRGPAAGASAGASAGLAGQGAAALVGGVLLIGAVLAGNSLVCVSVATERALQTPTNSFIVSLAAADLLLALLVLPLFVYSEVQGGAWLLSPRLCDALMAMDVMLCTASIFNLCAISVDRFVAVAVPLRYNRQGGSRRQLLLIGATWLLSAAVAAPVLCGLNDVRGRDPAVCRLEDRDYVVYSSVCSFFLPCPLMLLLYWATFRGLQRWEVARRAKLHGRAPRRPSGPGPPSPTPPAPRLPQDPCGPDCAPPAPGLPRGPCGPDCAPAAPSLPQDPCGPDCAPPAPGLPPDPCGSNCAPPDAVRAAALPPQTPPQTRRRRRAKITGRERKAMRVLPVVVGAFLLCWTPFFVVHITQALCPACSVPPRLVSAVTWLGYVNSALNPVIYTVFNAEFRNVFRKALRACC
How it was run: (§1)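 Radioligands: 5-HT1A, 8-hydroxy-[3H]-DPAT; 5-HT2C, [3H]-5-HT; 5-HT2A, [125I]DOI; D2, D3 and D4, [3H]spiperone. Ki determined in triplicate, or n = 1 where footnoted.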

[2] = target: T2, 5-hydroxytryptamine receptor 2C (Homo sapiens, UniProt P28335); experiment: Inhibition of [3H]5-HT binding to human 5-hydroxytryptamine 2C receptor expressed in CHO cells; format: cell-based; how it was run: as §1
T2 sequence (P28335 whole entry): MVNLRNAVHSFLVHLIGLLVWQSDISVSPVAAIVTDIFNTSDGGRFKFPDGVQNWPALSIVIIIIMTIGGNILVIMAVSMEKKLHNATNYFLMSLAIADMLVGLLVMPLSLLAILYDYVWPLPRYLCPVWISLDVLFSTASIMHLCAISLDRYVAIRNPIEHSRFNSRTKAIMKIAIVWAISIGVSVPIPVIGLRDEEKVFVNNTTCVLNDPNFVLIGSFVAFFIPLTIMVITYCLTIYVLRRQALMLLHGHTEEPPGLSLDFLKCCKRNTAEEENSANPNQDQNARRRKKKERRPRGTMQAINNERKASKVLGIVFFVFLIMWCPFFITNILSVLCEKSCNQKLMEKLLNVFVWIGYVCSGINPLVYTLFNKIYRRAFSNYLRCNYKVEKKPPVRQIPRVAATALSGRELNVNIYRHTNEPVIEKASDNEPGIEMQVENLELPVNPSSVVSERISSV

[3] = target: T3, 5-hydroxytryptamine receptor 6 (Homo sapiens, UniProt P50406); experiment: Effective agonist concentration in cAMP release assay in HeLa cells expressing human 5-hydroxytryptamine 6 receptor; format: functional, cell-based
T3 sequence (P50406 whole entry): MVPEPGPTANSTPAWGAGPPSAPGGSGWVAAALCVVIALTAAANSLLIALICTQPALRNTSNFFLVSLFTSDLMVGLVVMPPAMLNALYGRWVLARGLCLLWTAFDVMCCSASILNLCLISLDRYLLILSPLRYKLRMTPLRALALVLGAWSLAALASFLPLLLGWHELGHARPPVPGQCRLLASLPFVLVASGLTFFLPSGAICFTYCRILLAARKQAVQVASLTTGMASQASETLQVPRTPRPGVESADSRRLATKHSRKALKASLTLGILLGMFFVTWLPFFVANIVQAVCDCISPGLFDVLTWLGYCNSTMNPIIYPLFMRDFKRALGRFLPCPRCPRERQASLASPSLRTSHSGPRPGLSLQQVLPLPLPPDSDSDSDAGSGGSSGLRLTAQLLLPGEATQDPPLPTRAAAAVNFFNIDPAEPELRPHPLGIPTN
How it was run: (§2)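 cAMP production read out across a range of ligand concentrations in HeLa cells stably transfected with the human 5-HT6 receptor, ligand given alone as agonist. EC50 and Emax each determined in triplicate.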

[4] = target: T3, 5-hydroxytryptamine receptor 6; experiment: Maximum percentage agonism of cAMP production in HeLa cells expressing human 5-hydroxytryptamine 6 receptor; format: functional, cell-based; how it was run: as §2
[5] = target: T4, 5-hydroxytryptamine receptor 1A (Homo sapiens, UniProt P08908); experiment: Inhibition of [3H]8-OH-DPAT binding to human 5-hydroxytryptamine 1A receptor expressed in CHO cells; format: cell-based; how it was run: as §1
T4 sequence (P08908 whole entry): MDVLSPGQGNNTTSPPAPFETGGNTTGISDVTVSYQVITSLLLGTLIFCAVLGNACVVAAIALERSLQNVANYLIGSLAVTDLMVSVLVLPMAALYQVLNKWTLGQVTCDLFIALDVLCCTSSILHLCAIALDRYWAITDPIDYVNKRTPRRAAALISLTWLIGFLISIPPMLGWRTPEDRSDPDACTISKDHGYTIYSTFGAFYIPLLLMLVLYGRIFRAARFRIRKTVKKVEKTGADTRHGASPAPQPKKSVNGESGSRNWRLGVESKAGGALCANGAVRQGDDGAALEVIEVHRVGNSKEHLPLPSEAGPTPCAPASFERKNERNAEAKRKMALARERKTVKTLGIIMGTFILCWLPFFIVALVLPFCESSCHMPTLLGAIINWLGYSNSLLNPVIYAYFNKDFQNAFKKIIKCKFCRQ

[6] = target: T5, 5-hydroxytryptamine receptor 1F (Homo sapiens, UniProt P30939); experiment: Inhibition of [3H]8-OH-DPAT binding to human 5-hydroxytryptamine 1F receptor expressed in CHO cells; format: cell-based
T5 sequence (P30939 whole entry): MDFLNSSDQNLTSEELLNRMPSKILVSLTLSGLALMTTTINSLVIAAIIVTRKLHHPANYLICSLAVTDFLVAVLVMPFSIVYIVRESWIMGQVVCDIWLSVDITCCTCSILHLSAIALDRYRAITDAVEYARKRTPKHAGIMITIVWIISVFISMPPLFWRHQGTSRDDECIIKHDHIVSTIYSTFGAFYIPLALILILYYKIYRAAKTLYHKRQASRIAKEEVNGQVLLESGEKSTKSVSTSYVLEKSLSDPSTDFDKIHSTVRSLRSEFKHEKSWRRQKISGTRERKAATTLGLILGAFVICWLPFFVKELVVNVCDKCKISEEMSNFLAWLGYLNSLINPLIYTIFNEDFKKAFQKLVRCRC

[7] = target: T3, 5-hydroxytryptamine receptor 6; experiment: Inhibition of [3H]LSD binding to human 5-hydroxytryptamine 6 receptor expressed in HeLa cells; format: cell-based
How it was run: (§3)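 Competition binding against [3H]-LSD on cloned human 5-HT6 receptors stably expressed in HeLa cells. Ki determined in triplicate; single-point lines are % inhibition at 1000 nM.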

[8] = target: D(2) dopamine receptor (Homo sapiens, UniProt P14416); experiment: Inhibition of [3H]spiperone binding to human dopamine receptor D2 expressed in CHO-K1 cells; format: cell-based; how it was run: as §1
D(2) dopamine receptor, sequence (P14416 whole entry): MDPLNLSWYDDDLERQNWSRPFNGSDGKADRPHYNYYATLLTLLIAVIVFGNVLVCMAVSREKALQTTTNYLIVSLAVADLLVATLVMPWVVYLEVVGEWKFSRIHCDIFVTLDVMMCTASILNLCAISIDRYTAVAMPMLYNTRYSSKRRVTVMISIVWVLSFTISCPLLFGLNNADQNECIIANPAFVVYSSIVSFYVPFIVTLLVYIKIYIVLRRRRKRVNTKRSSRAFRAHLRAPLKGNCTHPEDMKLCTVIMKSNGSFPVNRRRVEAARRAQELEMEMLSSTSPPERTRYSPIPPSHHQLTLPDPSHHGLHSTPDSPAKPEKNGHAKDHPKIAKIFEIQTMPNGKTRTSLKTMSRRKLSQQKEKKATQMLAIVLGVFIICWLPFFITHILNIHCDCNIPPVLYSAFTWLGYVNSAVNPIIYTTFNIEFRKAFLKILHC

[9] = target: 5-hydroxytryptamine receptor 1D (Homo sapiens, UniProt P28221); experiment: Inhibition of [3H]-8-OH-DPAT binding to human 5-hydroxytryptamine 1D receptor expressed in CHO cells; format: cell-based
5-hydroxytryptamine receptor 1D, sequence (P28221 whole entry): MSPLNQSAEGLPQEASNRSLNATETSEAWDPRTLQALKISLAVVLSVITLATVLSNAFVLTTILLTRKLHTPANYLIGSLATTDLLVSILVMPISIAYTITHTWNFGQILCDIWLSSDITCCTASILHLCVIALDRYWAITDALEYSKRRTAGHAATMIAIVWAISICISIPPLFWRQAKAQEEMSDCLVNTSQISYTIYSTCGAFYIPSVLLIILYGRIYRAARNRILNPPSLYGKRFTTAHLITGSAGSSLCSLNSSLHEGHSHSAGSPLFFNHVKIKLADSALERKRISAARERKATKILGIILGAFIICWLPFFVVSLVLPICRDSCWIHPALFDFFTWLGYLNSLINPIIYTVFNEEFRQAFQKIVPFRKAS

[10] = target: D(3) dopamine receptor (Homo sapiens, UniProt P35462); experiment: Inhibition of [3H]spiperone binding to human dopamine receptor D3 expressed in CHO-K1 cells; format: cell-based; how it was run: as §1
D(3) dopamine receptor, sequence (P35462 whole entry): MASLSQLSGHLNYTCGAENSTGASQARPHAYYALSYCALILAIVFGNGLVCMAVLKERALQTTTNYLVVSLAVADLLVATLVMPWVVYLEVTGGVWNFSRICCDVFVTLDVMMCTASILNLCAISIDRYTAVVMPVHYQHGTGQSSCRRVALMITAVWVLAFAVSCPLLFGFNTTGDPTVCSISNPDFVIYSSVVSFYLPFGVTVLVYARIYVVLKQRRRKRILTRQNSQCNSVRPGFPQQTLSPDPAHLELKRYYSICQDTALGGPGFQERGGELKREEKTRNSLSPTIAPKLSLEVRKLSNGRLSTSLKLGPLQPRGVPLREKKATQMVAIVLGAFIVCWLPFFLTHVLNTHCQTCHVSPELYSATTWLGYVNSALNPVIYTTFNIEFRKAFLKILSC

[11] = target: T3, 5-hydroxytryptamine receptor 6; conditions: HeLa
[12] = target: T3, 5-hydroxytryptamine receptor 6; experiment: Percentage inhibition of [3H]LSD binding to human 5-hydroxytryptamine 6 receptor expressed in HeLa cells at 1000 nM; format: cell-based; how it was run: as §3
[13] = target: 5-hydroxytryptamine receptor 7 (Homo sapiens, UniProt P34969); experiment: Inhibition of [3H]-LSD binding to 5-hydroxytryptamine 7 receptor expressed in CHO cells; format: cell-based
5-hydroxytryptamine receptor 7, sequence (P34969 whole entry): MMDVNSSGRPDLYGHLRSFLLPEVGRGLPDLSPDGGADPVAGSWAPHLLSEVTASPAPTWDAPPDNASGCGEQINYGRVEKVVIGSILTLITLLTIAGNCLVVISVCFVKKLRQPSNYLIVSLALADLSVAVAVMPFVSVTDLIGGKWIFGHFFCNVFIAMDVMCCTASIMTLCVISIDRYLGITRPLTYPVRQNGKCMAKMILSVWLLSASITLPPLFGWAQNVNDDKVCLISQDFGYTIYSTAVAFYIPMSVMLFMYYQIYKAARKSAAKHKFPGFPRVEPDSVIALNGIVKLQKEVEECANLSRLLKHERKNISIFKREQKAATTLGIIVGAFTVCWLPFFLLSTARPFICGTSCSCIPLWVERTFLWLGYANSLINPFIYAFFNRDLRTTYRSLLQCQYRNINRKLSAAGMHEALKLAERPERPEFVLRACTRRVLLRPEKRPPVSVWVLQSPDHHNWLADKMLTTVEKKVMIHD
How it was run: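 Displacement of [3H]-LSD from human 5-HT7 receptor clone stably expressed in CHO cells. Ki in triplicate, or n = 1 where footnoted.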

[14] = target: T6, 5-hydroxytryptamine receptor 2A (Homo sapiens, UniProt P28223); experiment: Inhibition of [125I]DOI binding to human 5-hydroxytryptamine 2A receptor expressed in CHO cells; format: cell-based; how it was run: as §1
T6 sequence (P28223 whole entry): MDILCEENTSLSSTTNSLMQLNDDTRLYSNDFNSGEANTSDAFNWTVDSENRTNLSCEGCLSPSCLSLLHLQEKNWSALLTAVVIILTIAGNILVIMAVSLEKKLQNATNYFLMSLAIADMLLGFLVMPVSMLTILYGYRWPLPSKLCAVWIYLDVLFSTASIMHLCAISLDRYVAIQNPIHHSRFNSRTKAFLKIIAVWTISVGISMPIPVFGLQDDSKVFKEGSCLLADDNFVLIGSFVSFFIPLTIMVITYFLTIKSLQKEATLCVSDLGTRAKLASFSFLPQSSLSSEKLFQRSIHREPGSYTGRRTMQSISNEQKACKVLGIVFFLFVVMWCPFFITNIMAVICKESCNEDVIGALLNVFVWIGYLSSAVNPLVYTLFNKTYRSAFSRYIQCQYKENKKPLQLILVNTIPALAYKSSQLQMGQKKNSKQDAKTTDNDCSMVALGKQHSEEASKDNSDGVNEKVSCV

[15] = target: T6, 5-hydroxytryptamine receptor 2A; experiment: Percentage inhibition of [125I]DOI binding to human 5-hydroxytryptamine 2A receptor expressed in CHO cells at 1000 nM; format: cell-based

SMILES: O=S(=O)(Nc1ccc2[nH]cc(C[C@H]3CCCN3)c2c1)c1ccccc1Cl
- Ki [1]: > 5 µM
- Ki [2]: 0.566 µM
- EC50 [3]: 0.0013 µM
- Emax [4]: 100%
- Ki [5]: 0.552 µM
- Ki [6]: 0.0123 µM
- Ki [7]: 0.003 µM
- Ki [8]: > 5 µM
- Ki [9]: > 1 µM
- Ki [10]: > 5 µM

SMILES: COc1ccc2c(c1)c(CCN(C)C)cn2S(=O)(=O)c1ccccc1
- Affinity [11]: 16 nM

SMILES: O=S(=O)(Nc1ccc2[nH]cc(C[C@@H]3CCCN3)c2c1)c1ccc(F)cc1
- inhibition [12]: 74%

SMILES: CN1CCC[C@@H]1Cc1c[nH]c2ccc(NS(=O)(=O)c3ccccc3Cl)cc12
- Ki [1]: > 5 µM
- Ki [2]: 0.289 µM
- EC50 [3]: 0.0011 µM
- Emax [4]: 100%
- Ki [5]: 0.17 µM
- Ki [6]: 0.016 µM
- Ki [7]: 0.001 µM
- Ki [8]: > 2 µM
- Ki [9]: 0.0295 µM
- Ki [10]: > 1 µM
- Ki [13]: 0.074 µM
- Ki [14]: 0.367 µM

SMILES: O=S(=O)(Cc1ccccc1I)Nc1ccc2[nH]cc(C[C@H]3CCCN3)c2c1
- Emax [4]: 100%
- inhibition [15]: 42%

SMILES: CN1CCC[C@@H]1Cc1c[nH]c2ccc(NS(=O)(=O)c3cccc(Cl)c3)cc12
- Ki [1]: > 5 µM
- Ki [2]: 0.231 µM
- EC50 [3]: 0.0016 µM
- Emax [4]: 100%
- Ki [5]: 0.2 µM
- Ki [6]: 0.0027 µM
- Ki [7]: 0.0004 µM
- Ki [8]: > 2 µM
- Ki [9]: 0.0047 µM
- Ki [10]: 0.93 µM
- Ki [13]: 0.024 µM
- Ki [14]: 0.269 µM

SMILES: COc1ccc(S(=O)(=O)Nc2ccc3[nH]cc(C[C@@H]4CCCN4)c3c2)cc1
- inhibition [12]: 64%
